In ChEMBL document CHEMBL3627661, “Synthesis and biological evaluation of di-aryl urea derivatives as c-Kit inhibitors” (Bioorg Med Chem, 2015) one finds IC50 data, which are given here for 23 molecules.

One may read the IC50 as the midpoint of a concentration-inhibition curve.

Structures are written as SMILES.

Sequence of Platelet-derived growth factor receptor beta (P09619 whole entry): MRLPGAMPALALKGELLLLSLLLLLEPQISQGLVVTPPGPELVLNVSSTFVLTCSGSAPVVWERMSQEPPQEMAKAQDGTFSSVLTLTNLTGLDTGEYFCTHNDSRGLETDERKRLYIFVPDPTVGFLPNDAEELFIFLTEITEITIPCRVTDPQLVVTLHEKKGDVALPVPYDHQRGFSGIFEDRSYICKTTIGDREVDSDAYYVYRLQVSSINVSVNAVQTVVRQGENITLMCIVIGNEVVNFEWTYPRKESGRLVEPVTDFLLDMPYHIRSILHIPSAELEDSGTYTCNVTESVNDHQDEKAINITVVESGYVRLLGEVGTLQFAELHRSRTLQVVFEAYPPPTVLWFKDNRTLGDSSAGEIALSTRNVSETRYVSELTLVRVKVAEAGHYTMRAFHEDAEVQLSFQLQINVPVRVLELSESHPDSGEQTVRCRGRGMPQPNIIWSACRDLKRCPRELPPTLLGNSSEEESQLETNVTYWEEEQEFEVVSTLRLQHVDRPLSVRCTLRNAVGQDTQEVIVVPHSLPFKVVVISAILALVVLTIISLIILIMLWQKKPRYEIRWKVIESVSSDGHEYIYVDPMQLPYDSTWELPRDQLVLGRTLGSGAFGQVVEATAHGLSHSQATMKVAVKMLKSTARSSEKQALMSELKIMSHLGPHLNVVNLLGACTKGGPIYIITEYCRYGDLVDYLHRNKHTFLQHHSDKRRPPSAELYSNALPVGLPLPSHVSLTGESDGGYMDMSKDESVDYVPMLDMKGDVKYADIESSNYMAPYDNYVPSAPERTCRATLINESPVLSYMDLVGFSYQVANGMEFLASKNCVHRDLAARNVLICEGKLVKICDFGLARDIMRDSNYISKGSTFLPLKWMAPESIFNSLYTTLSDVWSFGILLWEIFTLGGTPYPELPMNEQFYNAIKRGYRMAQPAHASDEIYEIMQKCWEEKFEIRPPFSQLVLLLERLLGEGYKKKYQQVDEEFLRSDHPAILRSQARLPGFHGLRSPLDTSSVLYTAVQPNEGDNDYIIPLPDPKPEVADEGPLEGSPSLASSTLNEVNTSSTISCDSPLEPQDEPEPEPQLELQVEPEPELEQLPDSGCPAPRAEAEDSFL
Sequence of Vascular endothelial growth factor receptor 1 (P17948 whole entry): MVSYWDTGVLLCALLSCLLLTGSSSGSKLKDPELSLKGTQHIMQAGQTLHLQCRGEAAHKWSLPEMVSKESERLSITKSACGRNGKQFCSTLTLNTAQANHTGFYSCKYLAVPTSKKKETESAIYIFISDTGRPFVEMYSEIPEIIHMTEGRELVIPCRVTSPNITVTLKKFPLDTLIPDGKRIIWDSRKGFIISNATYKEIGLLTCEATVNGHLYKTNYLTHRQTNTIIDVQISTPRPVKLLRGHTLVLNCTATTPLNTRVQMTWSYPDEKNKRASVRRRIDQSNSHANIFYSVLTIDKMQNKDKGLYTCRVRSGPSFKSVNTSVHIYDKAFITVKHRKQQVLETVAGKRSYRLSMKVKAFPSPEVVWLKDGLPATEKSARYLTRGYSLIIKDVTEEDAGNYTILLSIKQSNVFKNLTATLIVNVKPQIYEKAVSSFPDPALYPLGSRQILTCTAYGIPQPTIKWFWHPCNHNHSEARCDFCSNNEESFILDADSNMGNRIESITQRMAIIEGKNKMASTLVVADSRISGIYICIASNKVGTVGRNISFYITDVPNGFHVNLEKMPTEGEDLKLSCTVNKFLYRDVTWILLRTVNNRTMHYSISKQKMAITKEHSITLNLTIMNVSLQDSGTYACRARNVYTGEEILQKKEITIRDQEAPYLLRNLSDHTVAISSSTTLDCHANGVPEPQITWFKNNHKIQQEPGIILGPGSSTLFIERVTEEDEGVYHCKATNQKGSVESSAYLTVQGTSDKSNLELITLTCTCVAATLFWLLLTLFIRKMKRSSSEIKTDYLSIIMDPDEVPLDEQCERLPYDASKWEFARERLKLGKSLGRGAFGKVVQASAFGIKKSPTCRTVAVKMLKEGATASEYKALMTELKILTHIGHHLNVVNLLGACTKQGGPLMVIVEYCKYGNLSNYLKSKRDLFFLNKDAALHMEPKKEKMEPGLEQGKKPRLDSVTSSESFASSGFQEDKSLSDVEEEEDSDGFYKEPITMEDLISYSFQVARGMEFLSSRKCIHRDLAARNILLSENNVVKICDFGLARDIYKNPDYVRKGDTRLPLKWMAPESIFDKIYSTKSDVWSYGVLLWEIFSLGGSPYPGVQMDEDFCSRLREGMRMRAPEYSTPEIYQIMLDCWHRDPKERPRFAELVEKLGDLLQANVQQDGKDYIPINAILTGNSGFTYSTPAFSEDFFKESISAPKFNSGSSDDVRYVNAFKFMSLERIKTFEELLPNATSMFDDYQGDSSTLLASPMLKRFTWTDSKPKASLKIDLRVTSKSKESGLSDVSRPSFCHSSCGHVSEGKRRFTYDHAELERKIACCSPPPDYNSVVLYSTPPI
Sequence of Proto-oncogene tyrosine-protein kinase Src (P12931 2-536 limits assumed): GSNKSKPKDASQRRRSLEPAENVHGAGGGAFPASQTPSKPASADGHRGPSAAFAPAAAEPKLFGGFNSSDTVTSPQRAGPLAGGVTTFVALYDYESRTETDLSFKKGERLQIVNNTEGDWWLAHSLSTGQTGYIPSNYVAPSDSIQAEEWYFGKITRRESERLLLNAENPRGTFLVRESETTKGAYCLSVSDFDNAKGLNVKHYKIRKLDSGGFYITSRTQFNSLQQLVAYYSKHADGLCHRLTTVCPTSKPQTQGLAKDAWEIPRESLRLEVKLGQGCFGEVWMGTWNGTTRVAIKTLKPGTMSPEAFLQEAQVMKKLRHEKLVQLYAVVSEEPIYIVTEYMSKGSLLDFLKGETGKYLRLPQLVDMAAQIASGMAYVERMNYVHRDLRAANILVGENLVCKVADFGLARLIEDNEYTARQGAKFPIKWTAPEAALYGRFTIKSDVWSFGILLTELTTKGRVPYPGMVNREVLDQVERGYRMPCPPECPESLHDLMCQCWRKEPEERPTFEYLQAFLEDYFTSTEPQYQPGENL

One assay addresses Proto-oncogene tyrosine-protein kinase Src (Homo sapiens, UniProt P12931). Briefly: Inhibition of Src (unknown origin) by radiometric protein kinase assay.
Regarding `COc1cc2ncnc(Oc3ccc(NC(=O)Nc4cccc(Br)c4)cc3)c2cc1OC`, half-maximal inhibition (IC50) was put at 5470 nM.

Molecule `O=C(Nc1ccc(Nc2ncnc3ccccc23)cc1)Nc1cccc(Br)c1` yielded a 50% inhibitory concentration (IC50) above 10000 nM.

For the molecule `O=C(Nc1ccc(Nc2ncnc3sccc23)cc1)Nc1cccc(Br)c1`, the IC50 was above 10000 nM.

Take `O=C(Nc1ccc(Nc2ncnc3sc4c(c23)CCCC4)cc1)Nc1cccc(Br)c1`: the IC50 was found to be 7640 nM.

For the molecule `O=C(Nc1ccc(Oc2ncnc3ccccc23)cc1)Nc1cccc(Br)c1`, the IC50 was above 10000 nM.

`O=C(Nc1ccc(Oc2ncnc3sccc23)cc1)Nc1cccc(Br)c1` registered an IC50 above 10000 nM.

`O=C(Nc1ccc(Oc2ncnc3sc4c(c23)CCCC4)cc1)Nc1cccc(Br)c1` showed an IC50 of 8460 nM.

The next assay has as its target Vascular endothelial growth factor receptor 1 (Homo sapiens, UniProt P17948). Nature of the assay: Inhibition of VEGFR1 (unknown origin) by radiometric protein kinase assay.
As for `COc1cc2ncnc(Oc3ccc(NC(=O)Nc4cccc(Br)c4)cc3)c2cc1OC`, the half-maximal inhibitory concentration (IC50) is 46 nM.

Consider `O=C(Nc1ccc(Nc2ncnc3ccccc23)cc1)Nc1cccc(Br)c1`, for which the IC50 is 5750 nM.

Take `O=C(Nc1ccc(Nc2ncnc3sccc23)cc1)Nc1cccc(Br)c1`: the IC50 was above 10000 nM.

Regarding `O=C(Nc1ccc(Nc2ncnc3sc4c(c23)CCCC4)cc1)Nc1cccc(Br)c1`, the IC50 came to 7150 nM.

On to `O=C(Nc1ccc(Oc2ncnc3ccccc23)cc1)Nc1cccc(Br)c1`, for which the IC50 is 650 nM.

The molecule `O=C(Nc1ccc(Oc2ncnc3sccc23)cc1)Nc1cccc(Br)c1` had an IC50 of 1080 nM.

In the case of `O=C(Nc1ccc(Oc2ncnc3sc4c(c23)CCCC4)cc1)Nc1cccc(Br)c1`, the IC50 worked out at 1700 nM.

For another assay, the target named is RAF proto-oncogene serine/threonine-protein kinase (Homo sapiens, UniProt P04049). Nature of the assay: Inhibition of Raf (unknown origin) by radiometric protein kinase assay.
Sequence of RAF proto-oncogene serine/threonine-protein kinase (P04049 whole entry): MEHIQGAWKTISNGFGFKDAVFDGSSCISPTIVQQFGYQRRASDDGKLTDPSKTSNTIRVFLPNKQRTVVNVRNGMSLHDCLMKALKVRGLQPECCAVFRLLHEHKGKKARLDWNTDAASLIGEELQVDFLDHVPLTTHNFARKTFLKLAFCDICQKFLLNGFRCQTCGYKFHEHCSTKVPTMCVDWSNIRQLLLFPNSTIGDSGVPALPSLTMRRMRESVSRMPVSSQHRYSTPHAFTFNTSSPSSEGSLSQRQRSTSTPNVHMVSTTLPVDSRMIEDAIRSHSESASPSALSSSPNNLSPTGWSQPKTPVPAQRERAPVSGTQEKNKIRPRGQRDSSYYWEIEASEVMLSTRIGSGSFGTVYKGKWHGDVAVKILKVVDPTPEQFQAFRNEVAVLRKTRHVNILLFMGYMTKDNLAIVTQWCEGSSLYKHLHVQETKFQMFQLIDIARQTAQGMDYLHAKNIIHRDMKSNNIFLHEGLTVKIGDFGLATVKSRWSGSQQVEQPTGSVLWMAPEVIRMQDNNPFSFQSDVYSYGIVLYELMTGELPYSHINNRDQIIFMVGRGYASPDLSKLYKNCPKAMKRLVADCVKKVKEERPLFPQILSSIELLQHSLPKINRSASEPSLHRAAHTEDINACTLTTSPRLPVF
As to `COc1cc2ncnc(Oc3ccc(NC(=O)Nc4cccc(Br)c4)cc3)c2cc1OC`, the IC50 stood at 930 nM.

On to `O=C(Nc1ccc(Nc2ncnc3ccccc23)cc1)Nc1cccc(Br)c1`, for which the IC50 was above 10000 nM.

As to `O=C(Nc1ccc(Nc2ncnc3sccc23)cc1)Nc1cccc(Br)c1`, the IC50 was determined as 4020 nM.

`O=C(Nc1ccc(Nc2ncnc3sc4c(c23)CCCC4)cc1)Nc1cccc(Br)c1`: the IC50 was above 10000 nM.

In turn, `O=C(Nc1ccc(Oc2ncnc3ccccc23)cc1)Nc1cccc(Br)c1` gave an IC50 of 6220 nM.

On to `O=C(Nc1ccc(Oc2ncnc3sccc23)cc1)Nc1cccc(Br)c1`, for which the IC50 was above 10000 nM.

As to `O=C(Nc1ccc(Oc2ncnc3sc4c(c23)CCCC4)cc1)Nc1cccc(Br)c1`, half-maximal inhibition (IC50) was put at 5840 nM.

A further assay has as its target Epidermal growth factor receptor (Homo sapiens, UniProt P00533). Briefly: Inhibition of human EGFR after 1 hr using [gamma-32P]ATP.
On to `Fc1ccc(Nc2ncnc3ccccc23)cc1Cl`, for which the IC50 was determined as 30 nM.

The molecule `Fc1ccc(Nc2ncnc3sccc23)cc1Cl` gave a concentration for half-maximal inhibition (IC50) of 2980 nM.

For `Fc1ccc(Nc2ncnc3sc4c(c23)CCCC4)cc1Cl`, half-maximal inhibition (IC50) required 1330 nM.

`CCOC(=O)Nc1ccc(Nc2ncnc3ccccc23)cc1C` returned an IC50 above 10000 nM.

`CCOC(=O)Nc1ccc(Nc2ncnc3sc4c(c23)CCCC4)cc1C` registered an IC50 above 10000 nM.

As for `COc1cc2ncnc(Nc3ccc(NC(=O)Nc4cccc(Br)c4)cc3)c2cc1OC`, the IC50 is 7710 nM.

In the case of `O=C(Nc1ccc(Nc2ncnc3ccccc23)cc1)Nc1cccc(Br)c1`, the concentration for half-maximal inhibition (IC50) is above 10000 nM.

In turn, `O=C(Nc1ccc(Nc2ncnc3sccc23)cc1)Nc1cccc(Br)c1` gave an IC50 above 10000 nM.

Regarding `O=C(Nc1ccc(Nc2ncnc3sc4c(c23)CCCC4)cc1)Nc1cccc(Br)c1`, the IC50 stood at 3950 nM.

`Fc1ccc(Oc2ncnc3ccccc23)cc1Cl` came in with an IC50 of 590 nM.

Molecule `Fc1ccc(Oc2ncnc3sc4c(c23)CCCC4)cc1Cl` displayed an IC50 above 10000 nM.

`CCOC(=O)Nc1ccc(Oc2ncnc3cc(OC)c(OC)cc23)cc1C` yielded an IC50 above 10000 nM.

With `CCOC(=O)Nc1ccc(Oc2ncnc3ccccc23)cc1C`, the IC50 was above 10000 nM.

`CCOC(=O)Nc1ccc(Oc2ncnc3sccc23)cc1C` had an IC50 above 10000 nM.

Molecule `COc1cc2ncnc(Oc3ccc(NC(=O)Nc4cccc(Br)c4)c(Cl)c3)c2cc1OC` registered an IC50 above 10000 nM.

For the molecule `O=C(Nc1ccc(Oc2ncnc3ccccc23)cc1)Nc1cccc(Br)c1`, the concentration for half-maximal inhibition (IC50) is above 10000 nM.

For `O=C(Nc1ccc(Oc2ncnc3sccc23)cc1)Nc1cccc(Br)c1`, the half-maximal inhibitory concentration (IC50) was above 10000 nM.

On to `Cc1cc(Oc2ncnc3sccc23)ccc1NC(=O)Nc1cccc(Br)c1`, for which the IC50 is above 10000 nM.

`O=C(Nc1cccc(Br)c1)Nc1ccc(Oc2ncnc3sccc23)cc1Cl` registered an IC50 above 10000 nM.

Molecule `O=C(Nc1ccc(Oc2ncnc3sc4c(c23)CCCC4)cc1)Nc1cccc(Br)c1` registered an IC50 above 10000 nM.

In turn, `Cc1cc(Oc2ncnc3sc4c(c23)CCCC4)ccc1NC(=O)Nc1cccc(Br)c1` registered an IC50 of 3290 nM.

As to `O=C(Nc1cccc(Br)c1)Nc1ccc(Oc2ncnc3sc4c(c23)CCCC4)cc1Cl`, the IC50 came out at 1260 nM.

Another assay deals with Vascular endothelial growth factor receptor 2 (Homo sapiens, UniProt P35968). Briefly: Inhibition of human recombinant VEGFR-2 after 1 hr using [gamma-32P]ATP. The method in brief: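 Recombinant human VEGFR-2 (10 ng) was incubated for 1 h at 28 °C with varying compound concentrations. Kinase buffer: Tris 50 mM pH 7.5, BSA, MnCl2 1.5 mM, MgCl2 10 mM, DTT 2.5 mM, Na3VO4, β-glycerophosphate 5 mM. Substrate was poly(Glu4/Tyr), with ATP plus [γ-32P]ATP; final DMSO was 0.1%. The reaction was stopped with 100% TCA, wells were washed with 10% TCA, and each well was counted for 1 min.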
Sequence of Vascular endothelial growth factor receptor 2 (P35968 whole entry): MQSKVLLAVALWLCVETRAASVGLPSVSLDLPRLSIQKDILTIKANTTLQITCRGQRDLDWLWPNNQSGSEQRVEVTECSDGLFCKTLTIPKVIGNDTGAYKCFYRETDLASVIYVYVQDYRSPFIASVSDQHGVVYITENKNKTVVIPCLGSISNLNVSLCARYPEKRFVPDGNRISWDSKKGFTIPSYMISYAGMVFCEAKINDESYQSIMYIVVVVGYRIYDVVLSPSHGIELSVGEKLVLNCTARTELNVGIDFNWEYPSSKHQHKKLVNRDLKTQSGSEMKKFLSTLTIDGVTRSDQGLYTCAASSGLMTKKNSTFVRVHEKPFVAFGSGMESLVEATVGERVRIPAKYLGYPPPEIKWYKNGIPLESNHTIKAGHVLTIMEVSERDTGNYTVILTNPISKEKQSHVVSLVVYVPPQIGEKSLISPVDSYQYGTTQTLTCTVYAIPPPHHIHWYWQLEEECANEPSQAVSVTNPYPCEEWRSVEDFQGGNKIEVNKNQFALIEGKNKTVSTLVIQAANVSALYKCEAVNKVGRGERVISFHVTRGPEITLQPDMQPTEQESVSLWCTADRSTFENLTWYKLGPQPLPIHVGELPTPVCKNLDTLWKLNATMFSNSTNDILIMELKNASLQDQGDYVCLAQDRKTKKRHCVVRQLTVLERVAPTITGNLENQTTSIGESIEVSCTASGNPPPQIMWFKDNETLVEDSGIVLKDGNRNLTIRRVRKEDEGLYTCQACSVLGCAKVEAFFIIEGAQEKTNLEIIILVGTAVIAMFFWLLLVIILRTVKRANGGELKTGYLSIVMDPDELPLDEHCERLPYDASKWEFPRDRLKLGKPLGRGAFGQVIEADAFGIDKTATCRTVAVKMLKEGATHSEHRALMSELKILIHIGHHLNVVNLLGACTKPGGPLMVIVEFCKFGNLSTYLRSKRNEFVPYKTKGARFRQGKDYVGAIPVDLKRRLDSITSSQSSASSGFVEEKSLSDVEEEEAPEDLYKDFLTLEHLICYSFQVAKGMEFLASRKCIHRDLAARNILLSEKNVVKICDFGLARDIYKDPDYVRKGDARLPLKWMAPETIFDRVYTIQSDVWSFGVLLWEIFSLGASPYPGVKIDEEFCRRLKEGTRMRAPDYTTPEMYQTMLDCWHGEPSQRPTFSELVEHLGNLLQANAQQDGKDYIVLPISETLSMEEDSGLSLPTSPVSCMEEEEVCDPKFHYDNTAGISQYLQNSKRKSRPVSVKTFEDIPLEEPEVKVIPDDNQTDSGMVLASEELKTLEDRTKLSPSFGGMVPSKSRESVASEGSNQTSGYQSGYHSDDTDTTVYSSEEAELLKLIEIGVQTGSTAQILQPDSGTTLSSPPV
As to `Fc1ccc(Nc2ncnc3sc4c(c23)CCCC4)cc1Cl`, the half-inhibitory concentration (IC50) was above 10000 nM.

In the case of `CCOC(=O)Nc1ccc(Nc2ncnc3sc4c(c23)CCCC4)cc1C`, the IC50 was above 10000 nM.

On to `COc1cc2ncnc(Nc3ccc(NC(=O)Nc4cccc(Br)c4)cc3)c2cc1OC`, for which the IC50 stood at 12 nM.

For the molecule `O=C(Nc1ccc(Nc2ncnc3ccccc23)cc1)Nc1cccc(Br)c1`, the IC50 turned out to be 91 nM.

As for `O=C(Nc1ccc(Nc2ncnc3sc4c(c23)CCCC4)cc1)Nc1cccc(Br)c1`, the IC50 came to 310 nM.

For the molecule `Fc1ccc(Oc2ncnc3sc4c(c23)CCCC4)cc1Cl`, the IC50 was found to be 3500 nM.

Consider `CCOC(=O)Nc1ccc(Oc2ncnc3ccccc23)cc1C`, for which the IC50 was 710 nM.

Take `O=C(Nc1ccc(Oc2ncnc3ccccc23)cc1)Nc1cccc(Br)c1`: the IC50 was 8 nM.

Take `O=C(Nc1ccc(Oc2ncnc3sccc23)cc1)Nc1cccc(Br)c1`: the IC50 was found to be 18 nM.

In the case of `O=C(Nc1ccc(Oc2ncnc3sc4c(c23)CCCC4)cc1)Nc1cccc(Br)c1`, the IC50 worked out at 11 nM.

`Cc1cc(Oc2ncnc3sc4c(c23)CCCC4)ccc1NC(=O)Nc1cccc(Br)c1`: the IC50 amounted to 34 nM.

For the molecule `O=C(Nc1cccc(Br)c1)Nc1ccc(Oc2ncnc3sc4c(c23)CCCC4)cc1Cl`, the IC50 was found to be 15 nM.

The target in another assay is Hepatocyte growth factor receptor (Homo sapiens, UniProt P08581). Nature of the assay: Inhibition of c-MET (unknown origin) by radiometric protein kinase assay.
In turn, `COc1cc2ncnc(Oc3ccc(NC(=O)Nc4cccc(Br)c4)cc3)c2cc1OC` returned a concentration for half-maximal inhibition (IC50) of 2310 nM.

`O=C(Nc1ccc(Nc2ncnc3ccccc23)cc1)Nc1cccc(Br)c1` came in with an IC50 above 10000 nM.

Molecule `O=C(Nc1ccc(Nc2ncnc3sccc23)cc1)Nc1cccc(Br)c1` gave an IC50 above 10000 nM.

Turning to `O=C(Nc1ccc(Nc2ncnc3sc4c(c23)CCCC4)cc1)Nc1cccc(Br)c1`, the IC50 was above 10000 nM.

With `O=C(Nc1ccc(Oc2ncnc3ccccc23)cc1)Nc1cccc(Br)c1`, the IC50 is above 10000 nM.

As for `O=C(Nc1ccc(Oc2ncnc3sccc23)cc1)Nc1cccc(Br)c1`, the IC50 was above 10000 nM.

For `O=C(Nc1ccc(Oc2ncnc3sc4c(c23)CCCC4)cc1)Nc1cccc(Br)c1`, the IC50 is above 10000 nM.

Another assay has as its target Platelet-derived growth factor receptor beta (Homo sapiens, UniProt P09619). Nature of the assay: Inhibition of PDGFR-beta (unknown origin) by radiometric protein kinase assay.
`COc1cc2ncnc(Oc3ccc(NC(=O)Nc4cccc(Br)c4)cc3)c2cc1OC` had an IC50 of 5 nM.

Take `O=C(Nc1ccc(Nc2ncnc3ccccc23)cc1)Nc1cccc(Br)c1`: inhibition was half-maximal at 850 nM (IC50).

Molecule `O=C(Nc1ccc(Nc2ncnc3sccc23)cc1)Nc1cccc(Br)c1` registered an IC50 of 2120 nM.

In turn, `O=C(Nc1ccc(Nc2ncnc3sc4c(c23)CCCC4)cc1)Nc1cccc(Br)c1` came in with an IC50 of 2820 nM.

On to `O=C(Nc1ccc(Oc2ncnc3ccccc23)cc1)Nc1cccc(Br)c1`, for which the IC50 was 320 nM.

As for `O=C(Nc1ccc(Oc2ncnc3sccc23)cc1)Nc1cccc(Br)c1`, it took 570 nM to reach half-maximal inhibition (IC50).

On to `O=C(Nc1ccc(Oc2ncnc3sc4c(c23)CCCC4)cc1)Nc1cccc(Br)c1`, for which the IC50 came to 2300 nM.

Another assay has as its target Mast/stem cell growth factor receptor Kit (Homo sapiens, UniProt P10721). Briefly: Inhibition of c-Kit (unknown origin) by radiometric protein kinase assay.
The molecule `COc1cc2ncnc(Oc3ccc(NC(=O)Nc4cccc(Br)c4)cc3)c2cc1OC` showed an IC50 of 16 nM.

As for `COc1cc2ncnc(Nc3ccc(NC(=O)Nc4cccc(Br)c4)cc3)c2cc1OC`, the IC50 is 3 nM.

As to `O=C(Nc1ccc(Nc2ncnc3ccccc23)cc1)Nc1cccc(Br)c1`, inhibition was half-maximal at 1 nM (IC50).

Consider `O=C(Nc1ccc(Nc2ncnc3sccc23)cc1)Nc1cccc(Br)c1`, for which the IC50 was found to be 1 nM.

`O=C(Nc1ccc(Nc2ncnc3sc4c(c23)CCCC4)cc1)Nc1cccc(Br)c1` registered an IC50 of 6 nM.

In turn, `O=C(Nc1ccc(Oc2ncnc3ccccc23)cc1)Nc1cccc(Br)c1` yielded an IC50 of 14 nM.

For `O=C(Nc1ccc(Oc2ncnc3sccc23)cc1)Nc1cccc(Br)c1`, the IC50 was found to be 11 nM.

`O=C(Nc1ccc(Oc2ncnc3sc4c(c23)CCCC4)cc1)Nc1cccc(Br)c1`: the IC50 stood at 17 nM.

For another assay, the target named is Vascular endothelial growth factor receptor 3 (Homo sapiens, UniProt P35916). Nature of the assay: Inhibition of VEGFR3 (unknown origin) by radiometric protein kinase assay.
`COc1cc2ncnc(Oc3ccc(NC(=O)Nc4cccc(Br)c4)cc3)c2cc1OC`: the midpoint of inhibition, the IC50, lay at 9 nM.

Consider `O=C(Nc1ccc(Nc2ncnc3ccccc23)cc1)Nc1cccc(Br)c1`, for which the IC50 was 47 nM.

Molecule `O=C(Nc1ccc(Nc2ncnc3sccc23)cc1)Nc1cccc(Br)c1` returned an IC50 of 1980 nM.

The molecule `O=C(Nc1ccc(Nc2ncnc3sc4c(c23)CCCC4)cc1)Nc1cccc(Br)c1` returned a 50% inhibitory concentration (IC50) of 420 nM.

`O=C(Nc1ccc(Oc2ncnc3ccccc23)cc1)Nc1cccc(Br)c1` came in with an IC50 of 7 nM.

Take `O=C(Nc1ccc(Oc2ncnc3sccc23)cc1)Nc1cccc(Br)c1`: the IC50 was determined as 6 nM.

Molecule `O=C(Nc1ccc(Oc2ncnc3sc4c(c23)CCCC4)cc1)Nc1cccc(Br)c1` yielded an IC50 of 1020 nM.
